# A selection: hits, their analogues and other compounds. The true share with any hit is near 3.6%.
# UCH37 DUB inh: inhibitors of human UCH37 deubiquitinase, primary screen, biochemical, Ub-AMC cleavage, fluorescence; inhibition, % (no concentration beside the values); purified proteasome/UCH37; actives 0.33% (n = 330,000); AID 588478, 2011;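 active = mean inhibition over replicate wells above about 20%, limit read from the data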;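 note: 0% = compound-free wells with enzyme and 100% = wells lacking proteasome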
#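 Signal – fluorescence, ex 355 nm, em 460 nm · System – Proteasome-bound UCH37 · Input – 0.15 nM proteasome as dispensed · Timing – 30 min preincubation with enzyme, 25 min cleavage at room temperature · Read-out basis – percent inhibition of cleavage signal versus uninhibited and no-proteasome wells · Medium – Tris-HCl pH 7.4 with ATP-MgCl2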
# NadD inh: inhibitors of S. aureus NadD, primary screen, biochemical, colorimetric, uHTS; purified NadD enzyme, colorimetric absorbance read-out; actives 0.78% (n = 360,000); inhibition, % at 20 µM; in the data active = inhibition above about 26%
# NR3A LBD binder: binders of NR3A ligand-binding domain, primary screen, biophysical, differential scanning fluorimetry, uHTS; actives 2.5% (n = 340,000); Tm shift relative to glycine control, % at 25 µM; NR3A LBD differential scanning fluorimetry, Tm shift; 0% = protein alone, 100% = glycine-bound protein; Glutamate receptor ionotropic, NMDA 3A (GRIN3A) ligand-binding domain;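 active = melting temperature shift of at least 10% of the positive control shift, at one fixed dose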
# ATG4B inh: ATG4B protease inhibitors, primary screen, biochemical, fluorescence, uHTS. Cysteine protease ATG4B (Homo sapiens), Q9Y4P1. ATG4B cleavage of LC3-PLA2, NBD-HPC fluorescence, 1 h. inhibition, % at 8.33 µM. actives 0.51% (n = 340,000); in the data active = inhibition above about 40%
# Target sequence (Q9Y4P1 whole entry, looked up): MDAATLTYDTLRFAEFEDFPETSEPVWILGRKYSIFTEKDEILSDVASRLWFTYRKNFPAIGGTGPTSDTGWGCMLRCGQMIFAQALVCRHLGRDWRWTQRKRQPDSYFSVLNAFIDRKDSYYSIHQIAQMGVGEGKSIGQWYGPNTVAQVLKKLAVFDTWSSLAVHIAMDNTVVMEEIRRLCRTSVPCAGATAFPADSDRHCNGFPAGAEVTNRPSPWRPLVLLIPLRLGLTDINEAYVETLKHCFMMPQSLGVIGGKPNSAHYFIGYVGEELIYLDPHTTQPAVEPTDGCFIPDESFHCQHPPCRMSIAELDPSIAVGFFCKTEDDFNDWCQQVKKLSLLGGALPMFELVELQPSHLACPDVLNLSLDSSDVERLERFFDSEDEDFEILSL
# SENP1 FRET inh: human SENP1 catalytic domain inhibitors, primary screen, biochemical, FRET, uHTS; Sentrin-specific protease 1 (Homo sapiens), Q9P0U3; recombinant SENP1 catalytic domain, CyPet-SUMO1-YPet FRET cleavage; inhibition, % at 10 µM; actives 0.21% (n = 360,000);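 active = inhibition at least 30% at 10 µM, raw YFP signal under a set limit, fluorescence ratio 0.5 to 1.5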;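 note: 0% = enzyme with DMSO and 100% = no enzyme wells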
# Target sequence (Q9P0U3 419-644 limits assumed): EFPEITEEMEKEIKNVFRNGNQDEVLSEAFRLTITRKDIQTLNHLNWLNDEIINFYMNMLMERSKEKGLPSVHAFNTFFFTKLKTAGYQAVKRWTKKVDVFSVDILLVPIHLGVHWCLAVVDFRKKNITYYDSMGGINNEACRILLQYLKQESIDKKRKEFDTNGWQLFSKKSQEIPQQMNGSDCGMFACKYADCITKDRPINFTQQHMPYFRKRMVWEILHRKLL
#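 material = recombinant human SENP1 catalytic domain, His6-tagged | quantity = 20 pM enzyme | reagent = 25 nM SUMO1 FRET substrate | compound dosing = 10 µM single point, 0.5% DMSO | timing = 50 min enzyme reaction, room temperature, light-protected | detection = FRET, CFP and YFP emission | control set = no-enzyme low, enzyme-DMSO high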
# * marks the source's active call; other numbers are inactive results; / = no result given.
SMILES,UCH37 DUB inh,NadD inh,NR3A LBD binder,ATG4B inh,SENP1 FRET inh
C/C(C=NNC(=O)Cn1cnc2ccccc21)=C\c1ccccc1,3.2,/,/,/,/
CCCn1nc(NC(=O)CC)c2cc3cccc(C)c3nc21,/,-3.5,11.8*,1.8,-22.4
O=C(N=Nc1c(O)n(Cc2ccccc2)c2ccccc12)c1ccc(O)cc1,6.6,28.5,4.0,-17.4,2.0
Cc1ncc(CO)c(/C=N/NC(=S)Nc2cccc(Cl)c2)c1O,/,12.3,27.5*,-16.9,-26.2
CCCCN1C(=O)C(=O)N(CC(=O)Nc2sc(CC)cc2C(=O)OCC)C1=O,3.4,-7.7,12.8*,-3.8,-1.7
COc1ccccc1NC(=S)NCc1ccccc1Cl,3.4,-3.1,3.6,5.1,-2.3
Cc1nn(Cc2ccccc2)c(Cl)c1C(=O)OCC(=O)NC(=O)NC12CC3CC(CC(C3)C1)C2,1.1,6.8,16.8*,-8.3,0.6
CCOc1ccc(N(C(C)C(=O)NN=C(C)C(C)(C)C)S(C)(=O)=O)cc1 (stereo not drawn),2.7,/,/,/,/
C#CCOCCOCCOCCNc1nc(N2CCN(C(=O)Cn3cc(CC(C)O)nn3)CC2)nc(N2CCN(C(=O)[C@H]([C@@H](C)O)n3cc(CCCCN)nn3)CC2)n1 (stereo partly drawn),-1.0,0.7,-0.3,-1.2,3.7
COc1cc(NC(=O)c2ccc(OC)c([N+](=O)[O-])c2)ccc1NC(=O)c1ccco1,4.2,-5.8,17.0*,-7.6,3.2
Cc1ccccc1CNC1CCCCC1,2.7,1.5,0.3,-11.2,0.2
Cc1nn(-c2ccccc2)c(N)c1N=Nc1cccnc1,11.9,-5.1,1.0,-2.3,1.9
COc1cccc(/C=C2\SC(=S)N(N3C(=O)CCCC3=O)C2=O)c1,8.1,-13.9,23.5*,-3.2,-2.3
O=C(O)c1ccc(Cl)c(S(=O)(=O)Nc2ccccc2C(=O)Nc2ccc(Cl)cc2)c1,-1.4,3.7,29.4*,11.8,-0.2
CC(C)=CCc1c(O)cc2oc3c(CC=C(C)C)c(O)c(O)c(CC=C(C)C)c3c(=O)c2c1O,8.6,5.9,6.0,19.0,-75.1
CCS(=O)(=O)Nc1ccc(-c2cc(-c3ccccc3)c3cc(C)ccc3n2)cc1,-4.7,12.6,10.3*,-0.2,4.9
O=C(CNS(=O)(=O)c1ccc([N+](=O)[O-])cc1)NN=Cc1ccc(O)cc1O,4.1,/,/,/,/
C=CCOc1c(Br)cc(C=NNC(=O)Cc2ccc(C(F)(F)F)cc2[N+](=O)[O-])cc1OC,1.5,/,/,/,/
O=[N+]([O-])c1ccc(C2=NN(c3ccccc3)C(c3ccco3)C2)cc1 (stereo not drawn),6.8,2.5,339.5*,4.7,-32.9
CC1(C)CC1C(=O)Nc1ccc([N+](=O)[O-])cc1Br (stereo not drawn),4.4,-6.6,11.9*,-2.9,2.6
CCC(Cc1ccccc1)=NNC(=O)CCn1nnc2ccccc21,1.5,/,/,/,/
OC12CCCCC1C(c1ccc3c(c1)OCO3)N(Cc1cccc(F)c1)CC2 (stereo not drawn),-0.2,2.1,-0.4,-12.9,2.5
c1ccc(-c2ccc3ccccc3n2)cc1,3.0,3.0,31.9*,-1.0,-1.5
CC(C)(C)c1ccc(OCC(=O)NN=Cc2cc(Br)ccc2OC(=O)c2ccco2)cc1,-2.8,/,/,/,/
COc1ccccc1NC(=O)C(=NO)C(C)=NO,2.9,/,/,/,/
SMILES,UCH37 DUB inh,NadD inh,NR3A LBD binder,ATG4B inh,SENP1 FRET inh
COc1ccc(C(=O)Nc2ccc(Cl)c(S(=O)(=O)Nc3ccccc3OC)c2)cc1,-0.9,8.2,2.6,-6.2,2.3
COc1ccc(C(=O)NN=Cc2ccc(N3CCOCC3)o2)cc1OC,8.2,/,/,/,/
Cc1ccc(Nc2nc(-c3ccc(O)c(O)c3)cs2)nc1,4.2,/,42.6*,-12.7,/
CC(=NNC(=S)NC1CCCCC1)c1ccc(C#N)cc1,6.3,/,/,/,/
COc1cccc2sc(Nc3nc4ccc(NC(C)=O)cc4s3)nc12,-217.3,13.0,30.6*,-10.2,-7.0
COc1ccccc1NC(=S)N=Nc1c(O)[nH]c2ccc(Br)cc12,5.3,29.8*,8.2,2.1,5.3
CC(=O)Nc1ccc(NC(=O)c2ccc(COc3ccccc3)cc2)cc1,-0.9,1.6,10.4*,5.1,0.7
Cc1cc(C)n(N=Cc2c(O)ccc3ccccc23)c(=O)c1C(N)=O,5.4,/,/,/,/
Cc1ccc(Nc2ccc(C(F)(F)F)cc2[N+](=O)[O-])cc1,3.3,15.7,11.2*,-5.6,5.4
N#CCCn1cc(C=NNC(N)=S)c(-c2ccccc2)n1,2.3,/,/,/,/
CC(=NNC(=O)CN1CCOCC1)C(C)(C)C,4.4,/,/,/,/
C/C(=N\Nc1cc(-c2ccccc2)nc(-c2ccc(Br)cc2)n1)c1cccc(N)c1,/,17.2,29.0*,11.4,-6.9
Cc1ccc(C(=O)N2[C@@H]3CN(C)C(=O)[C@@]2(Cc2ccccc2)[C@H]2C(=O)N(Cc4ccccc4)C(=O)[C@@H]32)cc1,4.5,1.9,16.8*,-12.1,-9.8
O=C1c2cc(Br)ccc2N(Cc2ccc(Br)cc2)S(=O)(=O)C1c1cc(Cl)c(Cl)cc1[N+](=O)[O-] (stereo not drawn),/,32.3*,-3.0,68.2*,1.0
CCN(CC)c1ccc(C=NN2CCN(Cc3ccc(C)cc3C)CC2)c(O)c1,0.8,/,/,/,/
Cc1cccc(OCC(=O)NCC(=O)NN=Cc2cc(Br)ccc2OCc2ccccc2)c1,0.8,/,/,/,/
COc1cc(NC(=O)CC(C)=NNC(=O)C2CCCCC2)c(OC)cc1Cl,3.9,/,/,/,/
CSc1ccc(/C=C/C(=O)Nc2ccccc2)cc1,-0.4,-3.8,20.6*,-1.0,-1.6
COc1cccc(-c2noc(Cn3nc(C)c([N+](=O)[O-])c3C)n2)c1,24.4*,-2.8,2.3,10.1,1.3
C=CCOc1ccc(C(CC)=NO)c(OC)c1,0.6,/,/,/,/
O=C(CNC(=O)c1cccc(Br)c1)NN=Cc1cccs1,2.1,/,/,/,/

# Bioassay records as filed in PubChem BioAssay.
